{"data": "Measured values pooled from the literature", "ADORA2B": "Adenosine receptor A2b (ADORA2B, Homo sapiens, UniProt P29275)", "HTR4": "5-hydroxytryptamine receptor 4 (HTR4, Homo sapiens, UniProt Q13639)", "MMP13": "Collagenase 3 (MMP13, Homo sapiens, UniProt P45452)", "note": "Protocols differ between the studies behind these lines."}
{"SMILES": "C[C@H]1CN(C2COC2)CCN1c1ccc(Nc2cc(-c3ccnc(N4CCn5c(cc6c5CC(C)(C)C6)C4=O)c3CO)cn(C)c2=O)nc1", "target": "Solute carrier organic anion transporter family member 1B1 (SLCO1B1, Homo sapiens, UniProt Q9Y6L6)", "test": "transporter uptake, inhibitor", "test system": "HEK293", "Ki [nM]": 1940}
{"SMILES": "C=CCN1CCCn2c1nc1c2c(=O)n(C)c(=O)n1C", "target": "ADORA2B", "test": "ligand displacement, radioligand", "setting": "cell membranes", "Ki [nM]": "> 10000"}
{"SMILES": "N=C(N)N1CCC[C@H]1c1nc(-c2ccc(CCC3CCCCC3)c(C(F)(F)F)c2)no1", "target": "Sphingosine kinase 2 (Sphk2, Mus musculus, UniProt Q9JIA7)", "test": "enzyme activity, inhibitor", "Ki [nM]": 110}
{"SMILES": "CCCCN1CCC(COC(=O)c2ccc(N)c(OCF)c2)CC1", "target": "HTR4", "test": "ligand displacement, radioligand", "Ki [nM]": 0.8}
{"SMILES": "Cc1c(-c2ccccc2)oc2c(C(=O)OCCN3CCCCC3)cccc2c1=O", "target": "HTR4", "test": "cell-free assay, radioligand", "setting": "cell membranes", "Ki [nM]": "> 10000"}
{"SMILES": "CCCC(C)N1CCCn2c1nc1c2c(=O)n(C)c(=O)n1C (stereo not shown)", "target": "ADORA2B", "test": "ligand displacement, radioligand", "setting": "cell membranes", "Ki [nM]": "> 10000"}
{"SMILES": "C[C@]12CCC(=O)C=C1CC[C@@H]1[C@@H]2[C@@H](O)C[C@@]2(C)[C@H]1CC[C@]2(O)C(=O)CO", "target": "G-protein coupled estrogen receptor 1 (GPER1, Homo sapiens, UniProt Q99527)", "test": "ligand displacement, radioligand", "Ki [nM]": 4400}
{"SMILES": "CCCCN1CCCn2c1nc1c2c(=O)n(C)c(=O)n1C", "target": "ADORA2B", "test": "ligand displacement, radioligand", "setting": "cell membranes", "Ki [nM]": "> 10000"}
{"SMILES": "COC(=O)c1ccc(CSc2nc3c(c(=O)[nH]2)CCC3)cc1", "target": "MMP13", "test": "enzyme activity, inhibitor", "Ki [nM]": 1500}
{"SMILES": "CCCCn1c(=O)c2[nH]c(C34CC5CC(CC3C5)C4)nc2n(CCCO)c1=O", "target": "ADORA2B", "test": "ligand displacement, radioligand", "setting": "cell membranes", "Ki [nM]": 48.6}
{"SMILES": "CCCCCCCCCCCCCC#CC(=O)O", "target": "Fatty acid synthase (Plasmodium falciparum, UniProt Q965D7)", "test": "enzyme activity, inhibitor", "Ki [nM]": 4750}
{"SMILES": "COc1ccc(CCCn2ncc3c2nc(N)n2nc(-c4ccco4)nc32)cc1", "target": "Adenosine receptor A1 (Mus musculus, UniProt Q60612)", "test": "ligand displacement, radioligand", "setting": "cell membranes", "Ki [nM]": 765}
{"SMILES": "OC[C@@]12C[C@@H]1[C@@H](n1cnc3c(NC(C4CCCC4)C4CCCC4)nc(Cl)cc31)[C@H](O)[C@@H]2O", "target": "Beta-3 adrenergic receptor (ADRB3, Homo sapiens, UniProt P13945)", "test": "cell-free assay, radioligand", "Ki [nM]": 4700}
{"SMILES": "CC(C)N1CCCn2c1nc1c2c(=O)n(C)c(=O)n1C", "target": "ADORA2B", "test": "ligand displacement, radioligand", "setting": "cell membranes", "Ki [nM]": "> 10000"}
{"SMILES": "Oc1nc(SCc2ccc(Cl)cc2)nc2c1CCC2", "target": "MMP13", "test": "enzyme activity, inhibitor", "Ki [nM]": 3300}
{"SMILES": "Nc1ncnc2c1ncn2[C@@H]1O[C@H](COP(=O)(O)OP(=O)(O)O)[C@@H](O)[C@H]1O", "target": "nod (Drosophila melanogaster, UniProt P18105)", "test": "enzyme activity, inhibitor", "Ki [nM]": "~2000"}
